A selection: hits, their analogues and other compounds. The true share with any hit is near 2.4%.
MPTP block: mitochondrial permeability transition pore inhibitors, primary screen, biochemical, isolated mouse mitochondria, absorbance; Ca2+ swelling absorbance, 30 min; inhibition, % at 10 µM; hit rate 1.4% among 360,000; AID 602449, 2012;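 active = inhibition of 50% or more, scaled per plate between neutral and stimulator controls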
697 NFkB inh: inhibitors of PMA/ionomycin-induced NF-kB reporter, 697 cells, primary screen, B-cell NF-kB inhibitor project, cell-based, luminescence, uHTS | inhibition, % at 4 µM | hit rate 0.33% among 330,000 | 697 B-cell NF-kB luciferase reporter, 16 h; in the data active = inhibition above about 35%
NR2E3 ag-1: inhibitors of NR2E3-RetCOR corepressor binding, primary screen, NR2E3 agonist project, biochemical, TR-FRET, GST-NR2E3, biotin-RetCOR; Photoreceptor-specific nuclear receptor (Homo sapiens), Q9Y5X4; 1536-well; inhibition of corepressor binding, % at 4.78 µM; hit rate 0.12% among 320,000; AID 2300, 2010;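 active = percent inhibition above the cutoff of mean plus 3 SD of all tested compounds, set per screening campaign, cut at about 20% in these data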
Target sequence (Q9Y5X4 whole entry, looked up): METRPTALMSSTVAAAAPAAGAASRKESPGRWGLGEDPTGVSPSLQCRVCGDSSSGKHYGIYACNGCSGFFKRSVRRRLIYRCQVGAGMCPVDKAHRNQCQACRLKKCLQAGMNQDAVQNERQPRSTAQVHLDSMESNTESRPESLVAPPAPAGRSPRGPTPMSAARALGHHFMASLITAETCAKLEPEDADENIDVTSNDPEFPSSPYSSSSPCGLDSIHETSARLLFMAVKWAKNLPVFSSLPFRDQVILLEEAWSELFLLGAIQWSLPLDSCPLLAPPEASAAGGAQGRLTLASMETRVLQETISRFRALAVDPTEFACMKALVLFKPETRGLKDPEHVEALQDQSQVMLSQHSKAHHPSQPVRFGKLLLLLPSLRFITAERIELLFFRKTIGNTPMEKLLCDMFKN
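Material: NR2E3–RetCOR corepressor complex | Quantity: 1.35 nM GST-tagged NR2E3 final | Schedule: 5 h at 4 °C | Replication: Singlicate compound wells | Reagent: RetCOR corepressor, biotinylated, 7 nM | Controls: Biotin wells as high control, 0.6% DMSO wells as low control | Signal: TR-FRET, Eu(K)-anti-GST donor, streptavidin-D2 acceptor, ex 340, em 617/671 nm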
Jurkat NFkB inh: inhibitors of induced NF-kB luciferase reporter, primary screen, TCR NF-kB activation inhibitor project, cell-based, luminescence, uHTS; inhibition, % at 4 µM; AID 435003, 2010; Jurkat, PMA/ionomycin-induced NF-kB luciferase reporter; hit rate 0.53% among 330,000; in the data active = inhibition above about 50%
aDG glyco act: activators of alpha-DG glycosylation, primary screen, uHTS, Pro5-aDG cells, AlphaScreen. alpha-DG glycosylation AlphaScreen (IIH6); 0% Pro5, 100% B10-LARGE cell signal. activation, % at 10 µM. hit rate 0.22% among 360,000;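 active = activation of at least 8% versus controls, or a plate z-score of at least 8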;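 note: Pro5 are CHO cells carrying HIG-tagged alpha-DG that lacks glycosylation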
NR2E3 ag-2: NR2E3 agonists in two-hybrid cells, primary screen, cell-based, luminescence, CHO-S, Gal4-NCOR/VP16-NR2E3. Photoreceptor-specific nuclear receptor (Homo sapiens), Q9Y5X4. luciferase. inhibition of corepressor binding, % at 3.98 µM. hit rate 0.35% among 360,000;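 active = inhibition above the mean of all tested compounds plus 3 SD, cut at about 70% in these data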;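 note: higher means lower luciferase signal from less NR2E3 corepressor binding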
Rh123 counter: fluorescence retest of MPTP screen hits in isolated mitochondria, single concentration | inhibition, % at 10 µM | hit rate 78% among 5,000 | membrane potential, Rhodamine 123 fluorescence | shares compounds with MPTP block; in the data active = inhibition above about 22%
MPTP swell DR: mitochondrial permeability transition pore inhibitors, dose response, biochemical, absorbance, uHTS hits. shares compounds with MPTP block. isolated mitochondria swelling. IC50, µM. hit rate 58% among 780; in the data active = IC50 below about 20 µM
MPTP counter DR: fluorescent counter-screen in isolated mitochondria, dose response, counter-screen for MPTP inhibitor project, biochemical, fluorescence, uHTS hits. shares compounds with MPTP block. AID 651564, 2012. IC50, µM. isolated mitochondria counterscreen, fluorescence read-out. hit rate 49% among 780; in the data active = IC50 below about 80 µM
Large screens that a line does not name were inactive (follow-up assays come after a bar, where shown).

CC(=O)c1c(C)[nH]c(C(=O)OCc2ccccc2)c1C	none
Oc1c(Br)cc(Br)cc1/C=N/NC(=S)N[C@H]1CC2C=CC1C2 (stereo partly specified)	MPTP block 84.3 | Rh123 counter 58.3
Cc1ccc2[nH]c(O)c(N=Nc3ccccc3C)c2c1	MPTP block 66 | Rh123 counter inactive | MPTP swell DR inactive | MPTP counter DR inactive
COc1cccc(CNC2CCCc3ccccc32)c1OC (stereo unspecified)	MPTP block 60 | Rh123 counter inactive | MPTP swell DR inactive | MPTP counter DR inactive
COc1ccc(N(CC(=O)Nc2ccc(C(C)C)cc2)S(=O)(=O)c2c(C)noc2C)cc1	none
Cc1ccc(NS(=O)(=O)c2cc(C(=O)Nc3cccc([N+](=O)[O-])c3)ccc2C)cc1	none
COc1cc2c(=O)n(CCC(=O)NCC3CCCO3)c(=O)n(CC(=O)Nc3ccc(C)cc3)c2cc1OC (stereo unspecified)	none
CC(CC(=O)Nc1ccc(Cl)c([N+](=O)[O-])c1)c1ccccc1 (stereo unspecified)	MPTP block 105 | Rh123 counter 90
Cc1nc2c(OCc3ccc(Cl)cc3Cl)cccn2c1N(C)Cc1cccs1	MPTP block 72 (no result: 697 NFkB inh, NR2E3 ag-1, Jurkat NFkB inh) | Rh123 counter 87
O=C(CNc1ccccc1F)Nc1cccc2ccccc12	none
CCC1(C)Cc2c(sc(NC(=S)NC(=O)c3ccccc3)c2C#N)CO1 (stereo unspecified)	MPTP block 82.9 | Rh123 counter inactive | MPTP swell DR inactive | MPTP counter DR 4.51
O=C(c1ccc(S(=O)(=O)c2ccccc2Cl)c([N+](=O)[O-])c1)N1CCCCCC1	MPTP block 79 | Rh123 counter 49
CSC1=NSC2=NC(=O)/C(=C/c3coc4ccccc4c3=O)C(=N)N12	MPTP block 95 (no result: 697 NFkB inh, Jurkat NFkB inh) | Rh123 counter 80
CCC(C)NC(=O)c1cc(-c2ccccc2O)on1 (stereo unspecified)	MPTP block 52.9 | Rh123 counter inactive | MPTP swell DR inactive | MPTP counter DR inactive
Cc1cc(OCc2cc(C(=O)N3CCN(CC4CC4)CC3)no2)cc(C)c1Cl	none
COc1ccc(NC(=O)NCCN2CCN(c3cc(OC)ccc3OC)CC2)cc1	none
N#Cc1c(NC(=S)NC(=O)c2ccccc2)sc2c1CCC2	MPTP block 58.2 | Rh123 counter 36.8
O=C(CSc1nc2ccccc2s1)NNC(=S)Nc1ccc(Cl)cc1	MPTP block 93 | Rh123 counter 86
Cc1onc(-c2c(F)cccc2Cl)c1C(=O)Nc1cc(S(=O)(=O)N2CCCCC2)ccc1O	MPTP block 84 (no result: 697 NFkB inh, NR2E3 ag-1, Jurkat NFkB inh) | Rh123 counter 84
COc1cccc(/C=C2\SC(=S)N(CCC(=O)Nc3ccc(O)cc3)C2=O)c1	none
CC(=O)Nc1ccc(N(C(=O)c2ccccn2)C(C(=O)NC2CCCCC2)c2ccc(F)cc2)cc1 (stereo unspecified)	none
O=C(Nc1ccc(Cl)cc1)Nc1nnc(CSc2ccc(Cl)cc2)s1	MPTP block 85 | Rh123 counter 63
O=C1c2cc(F)ccc2OC2(CCNCC2)C12CC(c1ccccc1)=NO2 (stereo unspecified)	none
CCOc1ccc(-n2c(SCC(=O)c3c(N)n(C)c(=O)n(C)c3=O)nnc2-c2cccnc2)cc1	none
CCOC(=O)N1CCN(C(=O)c2ccc3c(=O)n(-c4ccccc4F)c(=S)[nH]c3c2)CC1	none
Nc1nonc1C(=O)NCCN=Cc1ccccc1O	none
CC(N=c1ccccn1C(=O)Nc1cccc(C(F)(F)F)c1)c1ccco1 (stereo unspecified)	MPTP block 90 | Rh123 counter 84
O=C(/C=C/c1cccc(C(F)(F)F)c1)Nc1cccc(C(F)(F)F)c1	MPTP block 87 | Rh123 counter 85
CCCCNC(=O)C1(C)CCN1C(=O)CSc1ccccc1 (stereo unspecified)	none (no result: 697 NFkB inh, NR2E3 ag-1, Jurkat NFkB inh)
CCC(C)c1ccccc1NC(=O)c1cc2cccc([N+](=O)[O-])c2[nH]1 (stereo unspecified)	MPTP block 61.2 | Rh123 counter 66.3
Cc1cc(C)c(NC(=O)c2ccc3c(c2)NC(=O)C(C)S3)c(C)c1 (stereo unspecified)	none
CN(Cc1ccccc1)C(=O)c1cccc(N2C(=O)NC3CC2(C)Oc2ccccc23)c1 (stereo unspecified)	none
O=[N+]([O-])c1ccc(NN=Cc2cccc3ccccc23)cc1	MPTP block 89 (no result: 697 NFkB inh, NR2E3 ag-1, Jurkat NFkB inh) | Rh123 counter 71
c1ccc(Cc2ccc(OCCCNC3CCCC3)cc2)cc1	none (no result: MPTP block, aDG glyco act, NR2E3 ag-2)
COc1cc(C)nc(NCc2ccccc2)n1	none
O=[N+]([O-])c1ccc(N/N=C\c2ccccc2OCc2ccccc2)cc1	MPTP block 97 | Rh123 counter 76
CCN(C[C@H]1N[C@@](Cc2ccccc2)(C(=O)OC)[C@H]2C(=O)N(Cc3ccccc3)C(=O)[C@@H]12)C(=O)Nc1ccc(Cl)cc1	MPTP block 63 (no result: NR2E3 ag-1) | Rh123 counter 100
S=C(NCc1cccnc1)Nc1ccc(Cl)c(Cl)c1	MPTP block 71 | Rh123 counter 93
COc1ccc(CNC(=O)CN2C(=O)C3C4C=CC(C4)C3C2=O)cc1 (stereo unspecified)	none
O=c1oc2cc(O)ccc2cc1-c1nc2c(s1)CCc1ccccc1-2	MPTP block 88.9 (no result: 697 NFkB inh, Jurkat NFkB inh) | Rh123 counter 83.7
O=C(c1ccccc1N(Cc1ccccc1)S(=O)(=O)c1ccccc1)N1CCOCC1	none
CC1=CC2=NC(=O)/C(=C/c3cccs3)C(=N)N2O1	none
O=[N+]([O-])c1ccc(N=Nc2ccc(O)c3ccccc23)cc1	MPTP block 98 (no result: 697 NFkB inh, NR2E3 ag-1, Jurkat NFkB inh) | Rh123 counter 79
N#CC1=C(N)SC(N)=C(C#N)C1c1ccnc2ccccc12	none
CCCC1CC(CCc2ccccc2)OS(=O)(=O)N1 (stereo unspecified)	none
